We go through 8 compounds from ChEMBL document CHEMBL1153511, “Synthesis and biological evaluation of sphingosine kinase substrates as sphingosine-1-phosphate receptor prodrugs” (2009).

Molecules are shown by their SMILES. Calls of active or inactive are those of the source. No cut-off for these calls is given here.

Test [1] concerns the target T1, Sphingosine 1-phosphate receptor 4 (Homo sapiens) (UniProt O95977).
T1 sequence (whole entry): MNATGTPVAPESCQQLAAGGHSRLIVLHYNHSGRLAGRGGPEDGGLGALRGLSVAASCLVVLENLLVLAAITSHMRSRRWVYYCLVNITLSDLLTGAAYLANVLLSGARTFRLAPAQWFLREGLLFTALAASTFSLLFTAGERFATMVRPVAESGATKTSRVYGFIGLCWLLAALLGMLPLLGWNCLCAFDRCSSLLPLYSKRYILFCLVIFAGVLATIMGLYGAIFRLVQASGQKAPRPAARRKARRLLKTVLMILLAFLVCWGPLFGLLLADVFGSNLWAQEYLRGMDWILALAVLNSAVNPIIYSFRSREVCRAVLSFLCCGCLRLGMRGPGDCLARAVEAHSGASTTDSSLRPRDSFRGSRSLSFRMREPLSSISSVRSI
Nature of the test: Ratio of agonistic Emax for S1P to compound for human S1P4 receptor by [35S]GTPgammaS binding assay. It is filed as functional. The method, boiled down:
(§1)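 The chemically phosphorylated compounds were tested as agonists at each individual S1P receptor. Agonist-stimulated binding of GTP[γ-35S] to membranes was measured. EC50 and Emax were normalized to those of S1P run in the same assay.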
For orientation: GTPγS is a poorly hydrolysed GTP analogue; its binding reports G protein activation.

Test [2] addresses Sphingosine 1-phosphate receptor 2 (Homo sapiens) (UniProt O95136). As to the kind of experiment: Ratio of agonistic EC50 for S1P to compound for human S1P2 receptor by [35S]GTPgammaS binding assay. It is filed as functional. In a few lines: as §1
Test [3] concerns the target Sphingosine 1-phosphate receptor 3 (Homo sapiens) (UniProt Q99500). As to the kind of experiment: Ratio of agonistic Emax for S1P to compound for human S1P3 receptor by [35S]GTPgammaS binding assay. It is filed as functional. In a few lines:
as §1

The target in test [4] is Sphingosine 1-phosphate receptor 5 (Homo sapiens) (UniProt Q9H228). As to the kind of experiment: Ratio of agonistic EC50 for S1P to compound for human S1P5 receptor by [35S]GTPgammaS binding assay. It is filed as functional. In a few lines: as §1
Test [5] concerns the target Sphingosine 1-phosphate receptor 1 (Homo sapiens) (UniProt P21453). Nature of the test: Ratio of agonistic EC50 for S1P to compound for human S1P1 receptor by [35S]GTPgammaS binding assay. It is filed as functional. The method, boiled down: as §1
A further test deals with Mus musculus. As to the kind of experiment: Induction of S1P1-mediated lymphopenia in mouse assessed as lymphocyte depletion at 10 mg/kg, ip after 20 hrs. The class given is functional. To be noted: route intraperitoneal. In a few lines:
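Mice received a single ip injection. Lymphocyte depletion from peripheral blood was assessed 20 h after dosing.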

Test [6] has as its target Sphingosine 1-phosphate receptor 5 (Homo sapiens) (UniProt Q9H228). As to the kind of experiment: Ratio of agonistic Emax for S1P to compound for human S1P5 receptor by [35S]GTPgammaS binding assay. The class given is functional. In a few lines:
as §1

For test [7], the target named is T1, Sphingosine 1-phosphate receptor 4 (Homo sapiens). Nature of the test: Ratio of agonistic EC50 for S1P to compound for human S1P4 receptor by [35S]GTPgammaS binding assay. It is filed as functional. The method, boiled down:
as §1

Test [8] addresses Sphingosine 1-phosphate receptor 2 (Homo sapiens) (UniProt O95136). As to the kind of experiment: Ratio of agonistic Emax for S1P to compound for human S1P2 receptor by [35S]GTPgammaS binding assay. It is filed as functional. The method, boiled down: as §1
For test [9], the target named is Sphingosine 1-phosphate receptor 3 (Homo sapiens) (UniProt Q99500). As to the kind of experiment: Ratio of agonistic EC50 for S1P to compound for human S1P3 receptor by [35S]GTPgammaS binding assay. It is filed as functional. In a few lines: as §1
Test [10] addresses Sphingosine 1-phosphate receptor 1 (Homo sapiens) (UniProt P21453). As to the kind of experiment: Ratio of agonistic Emax for S1P to compound for human S1P1 receptor by [35S]GTPgammaS binding assay. It is filed as functional. In a few lines:
as §1

In test [11] the target is Sphingosine kinase 1 (Homo sapiens) (UniProt Q9NYA1). Nature of the test: Activity at human SPHK1 at 100 uM.
The target of test [12] is T2, Sphingosine kinase 2 (Homo sapiens) (UniProt Q9NRA0).
T2 sequence (whole entry): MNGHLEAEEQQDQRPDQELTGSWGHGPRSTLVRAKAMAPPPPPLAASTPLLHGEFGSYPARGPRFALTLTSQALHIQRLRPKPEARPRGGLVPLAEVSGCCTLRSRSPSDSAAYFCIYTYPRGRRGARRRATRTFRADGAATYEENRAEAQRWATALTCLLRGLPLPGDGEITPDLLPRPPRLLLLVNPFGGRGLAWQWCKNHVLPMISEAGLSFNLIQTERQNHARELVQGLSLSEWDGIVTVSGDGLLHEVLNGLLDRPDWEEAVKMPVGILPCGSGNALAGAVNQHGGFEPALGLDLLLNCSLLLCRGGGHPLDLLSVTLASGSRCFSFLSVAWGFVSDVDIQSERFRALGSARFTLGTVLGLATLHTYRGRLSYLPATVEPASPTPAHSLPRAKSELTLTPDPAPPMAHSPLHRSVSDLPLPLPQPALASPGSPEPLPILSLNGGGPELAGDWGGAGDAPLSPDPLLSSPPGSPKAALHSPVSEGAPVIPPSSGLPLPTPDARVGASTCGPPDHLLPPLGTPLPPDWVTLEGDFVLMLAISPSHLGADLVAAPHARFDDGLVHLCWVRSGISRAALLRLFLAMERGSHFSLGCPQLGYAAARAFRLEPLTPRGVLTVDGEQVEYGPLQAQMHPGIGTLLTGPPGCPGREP
Nature of the test: Activity at human SPHK2 at 100 uM.

The target in test [13] is T2, Sphingosine kinase 2 (Homo sapiens). Nature of the test: Activity at human SPHK2 at 15 uM.

Sequence of Sphingosine 1-phosphate receptor 3 (Homo sapiens) (Q99500 whole entry): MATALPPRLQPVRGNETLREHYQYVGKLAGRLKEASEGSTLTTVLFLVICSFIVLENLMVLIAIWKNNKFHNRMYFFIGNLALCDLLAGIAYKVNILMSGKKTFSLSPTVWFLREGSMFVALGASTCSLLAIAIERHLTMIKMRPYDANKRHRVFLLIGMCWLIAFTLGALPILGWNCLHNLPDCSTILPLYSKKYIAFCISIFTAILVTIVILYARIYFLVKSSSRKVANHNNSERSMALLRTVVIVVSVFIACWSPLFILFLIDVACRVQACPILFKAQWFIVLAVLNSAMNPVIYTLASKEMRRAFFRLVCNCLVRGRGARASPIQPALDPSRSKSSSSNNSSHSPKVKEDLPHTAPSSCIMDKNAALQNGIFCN
Sequence of Sphingosine 1-phosphate receptor 2 (Homo sapiens) (O95136 whole entry): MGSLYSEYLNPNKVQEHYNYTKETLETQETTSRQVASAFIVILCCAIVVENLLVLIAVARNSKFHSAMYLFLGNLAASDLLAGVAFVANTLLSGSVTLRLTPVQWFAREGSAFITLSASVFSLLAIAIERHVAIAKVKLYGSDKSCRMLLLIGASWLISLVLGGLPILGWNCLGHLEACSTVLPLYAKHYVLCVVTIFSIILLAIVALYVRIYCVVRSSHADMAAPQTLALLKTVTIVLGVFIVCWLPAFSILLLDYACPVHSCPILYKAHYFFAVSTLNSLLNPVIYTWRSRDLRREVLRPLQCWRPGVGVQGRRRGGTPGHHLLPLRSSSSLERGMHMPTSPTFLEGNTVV
Sequence of Sphingosine 1-phosphate receptor 5 (Homo sapiens) (Q9H228 whole entry): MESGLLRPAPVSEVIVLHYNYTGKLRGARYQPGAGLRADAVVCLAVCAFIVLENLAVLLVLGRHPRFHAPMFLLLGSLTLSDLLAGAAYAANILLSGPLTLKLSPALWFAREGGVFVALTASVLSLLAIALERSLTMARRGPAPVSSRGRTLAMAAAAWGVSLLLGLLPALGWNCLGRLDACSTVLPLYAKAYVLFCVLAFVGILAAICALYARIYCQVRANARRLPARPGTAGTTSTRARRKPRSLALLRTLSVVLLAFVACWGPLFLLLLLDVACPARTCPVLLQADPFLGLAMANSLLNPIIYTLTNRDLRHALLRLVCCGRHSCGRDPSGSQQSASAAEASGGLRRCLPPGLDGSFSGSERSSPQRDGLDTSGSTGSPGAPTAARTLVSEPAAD
Sequence of Sphingosine 1-phosphate receptor 1 (Homo sapiens) (P21453 whole entry): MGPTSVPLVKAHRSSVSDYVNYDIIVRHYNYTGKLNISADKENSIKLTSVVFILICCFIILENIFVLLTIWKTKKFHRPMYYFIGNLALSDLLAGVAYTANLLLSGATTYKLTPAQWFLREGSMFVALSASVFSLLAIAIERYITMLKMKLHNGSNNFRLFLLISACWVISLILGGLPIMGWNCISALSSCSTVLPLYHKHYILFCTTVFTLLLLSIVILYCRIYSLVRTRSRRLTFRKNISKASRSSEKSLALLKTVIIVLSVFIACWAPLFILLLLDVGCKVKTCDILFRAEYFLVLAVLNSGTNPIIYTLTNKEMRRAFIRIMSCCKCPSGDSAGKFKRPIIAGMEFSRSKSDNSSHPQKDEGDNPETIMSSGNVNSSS
Sequence of Sphingosine kinase 1 (Homo sapiens) (Q9NYA1 whole entry): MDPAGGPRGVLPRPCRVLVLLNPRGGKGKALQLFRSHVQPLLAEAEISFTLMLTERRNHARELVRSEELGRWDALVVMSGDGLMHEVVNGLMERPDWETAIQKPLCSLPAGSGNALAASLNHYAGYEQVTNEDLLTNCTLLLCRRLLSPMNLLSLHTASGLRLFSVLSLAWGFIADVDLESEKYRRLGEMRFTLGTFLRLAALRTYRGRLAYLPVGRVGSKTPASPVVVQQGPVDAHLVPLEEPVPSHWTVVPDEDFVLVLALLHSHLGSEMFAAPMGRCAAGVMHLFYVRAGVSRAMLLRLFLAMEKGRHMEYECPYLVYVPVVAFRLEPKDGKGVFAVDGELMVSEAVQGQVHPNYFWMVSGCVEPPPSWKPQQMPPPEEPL

With `CCCCCCCCc1ccc(-c2cnc([C@@](C)(N)COP(=O)(O)O)[nH]2)cc1.O=C(O)C(F)(F)F.O=C(O)C(F)(F)F`, the Ratio in test [1] came to 0.93; in test [3] it was 0.65; in test [6], 0.83; in test [8], 0; in [10], 0.87. Also, in test [2], the “Ratio EC50” value was “inactive”. The Ratio EC50 is 3.62 in test [4], 1.09 in [5], 0.59 in test [7] and 50.8 in [9]. The Activity with Mus musculus is listed as 75%.

Regarding `CCCCCCCCc1ccc(-c2cnc([C@](C)(N)COP(=O)(O)O)[nH]2)cc1.O=C(O)C(F)(F)F.O=C(O)C(F)(F)F`, the Ratio was 1.19 in [1]; 0.61 in test [3]; 0.83 in [6]; 0 in test [8]; 0.92 in test [10]. Moreover, the “Ratio EC50” value in test [2] is “inactive”. Besides, the Ratio EC50 in test [4] came to 16.1; in test [5], 8.09; in [7], 4.13; in [9], 1000. Further, in the test with Mus musculus, the Activity stood at 75%.

For the compound `CCCCCCCCc1ccc(-c2nc(C(C)(N)CO)no2)cc1` (centres undefined), the outcome in [11] was Active.

With `CCCCCCCCc1ccc(-c2nc(C(C)(N)COP(=O)(O)O)no2)cc1` (centres undefined), the Ratio EC50 worked out at 21.6 in [4] and 2.5 in test [5]. The Ratio stood at 1 in test [6], 0 in test [8] and 1 in test [10].

`CCCCCCCCc1ccc(-c2noc(C(C)(N)COP(=O)(O)O)n2)cc1` (racemic): the Ratio in test [1] stood at 0.81; in [3], 0.51; in test [6], 0.73; in test [8] it was 0; in test [10], 0.89. Also, the “Ratio EC50” value in test [2] was “inactive”. Also, the Ratio EC50 worked out at 4.35 in [4], 24.4 in test [5], 0.52 in test [7] and 23 in test [9].

On to `CCCCCCCCc1ccc(-c2cnc([C@](C)(N)CO)[nH]2)cc1`, for which the Activity in the test on Mus musculus is listed as 75%. The outcome in test [12] was inactive.

As for `CCCCCCCCc1ccc(-c2cnc([C@@](C)(N)CO)[nH]2)cc1`, the Activity with Mus musculus is 75%; in test [13], 20%.

As to `CCCCCCCCc1ccc(-c2coc(C(C)(N)COP(=O)(O)O)n2)cc1` (centres undefined), the Ratio in test [3] was found to be 1; in test [6] it was 0.6; in [8], 0; in [10] it was 0.8. Also, the Ratio EC50 in [4] stood at 24.1; in test [5], 4.28; in [9], 52.5.
